Results on 1 compound are retold here after ChEMBL document CHEMBL1143814, “Clinical and pharmacokinetic data support once-daily low-dose boosted saquinavir (1,200 milligrams saquinavir with 100 milligrams ritonavir) in treatment-naive or limited protease inhibitor-experienced human immunodeficiency virus-infected patients” (Antimicrob Agents Chemother, 2007).

Structures are written as SMILES.

What all share (assay type): ADME, organism-based
The nature of data set [1]: Ratio of Cmin in PBMC cellular compartment to plasma in HIV infected patient. To be noted: human, read-out: Cmin_ratio. The essentials: (§1)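 Trough (Cmin) saquinavir was sampled at steady state on once-daily 1,200/100 mg saquinavir/ritonavir, either as the 24-h point of the full profile or as a single sample 24 ± 0.5 h postdose. Plasma and Ficoll-isolated PBMC (volume from weight) were assayed by HPLC-UV at 215 nm (LLOQ 40 ng/ml). Ratio = intracellular/plasma concentration.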

Data set [2] can be described thus: Cmin in HIV infected virological failure patient plasma after 24 hrs. To be noted: human, read-out: Cmin. The procedure, abridged: (§2)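 Plasma PK at steady state (≥1 month) in HIV patients on once-daily saquinavir 1,200 mg plus ritonavir 100 mg and two NRTIs. EDTA blood was drawn predose and at 2, 4, 6, 8, 12 and 24 h after supervised intake, or as a single 24 ± 0.5 h trough. Plasma was stored at −70°C and assayed by HPLC-UV at 215 nm (LLOQ 40 ng/ml). Parameters were noncompartmental, with the terminal slope from the 12–24 h points.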

A short description of data set [3]: AUC (0 to 24 hrs) in PBMC cellular compartment of HIV infected patient after 24 hrs. As to conditions: human. The arrangement: time < 24 hr. The essentials: (§3)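 PBMC drug levels, same once-daily saquinavir/ritonavir 1,200/100 mg regimen at steady state, same sampling times. PBMC were isolated from EDTA blood diluted 1:1 in PBS (pH 7.4) by Ficoll density centrifugation and washed twice in PBS. Pellet volume was taken as equal to its weight. Pellets were frozen at −70°C and assayed by HPLC-UV at 215 nm. Analysis was noncompartmental, with the terminal phase from the 12–24 h points.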

The nature of data set [4]: AUC (0 to 24 hrs) in PBMC cellular compartment of HIV infected virological failure patient. More on the design: time < 24 hr. To be noted: human. The essentials: as §3
The nature of data set [5]: Cmax in HIV infected patient plasma after 24 hrs. To be noted: human. The essentials:
as §2

Data set [6] in a line: Cmin in PBMC cellular compartment of HIV infected virological failure patient after 24 hrs. As to conditions: human, read-out: Cmin. The essentials: as §3
The species named for data set [7] is Homo sapiens. Put plainly: Ratio of elimination half life in PBMC cellular compartment to plasma in HIV infected patient. The essentials:
(§4)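 Steady-state study (≥1 month on once-daily saquinavir 1,200 mg + ritonavir 100 mg with two NRTIs). 24-h profile: blood drawn predose and at 2, 4, 6, 8, 12 and 24 h after supervised intake. Plasma was separated, and PBMC were isolated on a Ficoll gradient, weighed, and volume was taken as weight. Saquinavir was measured by HPLC-UV at 215 nm (LLOQ 40 ng/ml). Noncompartmental analysis was used, with terminal slope from the 12–24 h points. Ratio = intracellular/plasma.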

The nature of data set [8]: AUC (0 to 24 hrs) in HIV infected virological failure patient plasma. The arrangement: time < 24 hr. To be noted: human. The essentials: as §4
For data set [9], the species on record is Homo sapiens. Put plainly: Ratio of Cmax in PBMC cellular compartment to plasma in HIV infected virological failure patient. The procedure, abridged:
as §4

The nature of data set [10]: Elimination half life in HIV infected patient plasma after 24 hrs. As to conditions: human. The essentials: as §2
Data set [11] is described as follows: Ratio of AUC (0 to 24 hrs) in PBMC cellular compartment to plasma in HIV infected patient. To be noted: human, read-out: AUC_ratio. The procedure, abridged: as §4
Data set [12] is described as follows: AUC (0 to 24 hrs) in HIV infected patient plasma after 24 hrs. More on the design: time < 24 hr. To be noted: human. The procedure, abridged:
as §2

Data set [13] is filed under the species Homo sapiens. In words: Ratio of elimination half life in PBMC cellular compartment to plasma in HIV infected virological failure patient. The essentials: as §4
Data set [14] in a line: Elimination half life in HIV infected virological failure patient plasma after 24 hrs. As to conditions: human. The procedure, abridged: as §2
Data set [15] is filed under the species Homo sapiens. In words: Ratio of Cmax in PBMC cellular compartment to plasma in HIV infected patient. The essentials: as §4
Data set [16] in a line: Cmax in HIV infected virological failure patient plasma after 24 hrs. To be noted: human. The procedure, abridged: as §2
Data set [17] in a line: Cmin in HIV infected patient plasma after 24 hrs. To be noted: human, read-out: Cmin. The essentials: as §2
Data set [18] is described as follows: Ratio of Cmin in PBMC cellular compartment to plasma in HIV infected virological failure patient. As to conditions: human, read-out: Cmin_ratio. The essentials:
as §1

The nature of data set [19]: Elimination half life in PBMC cellular compartment of HIV infected virological failure patient after 24 hrs. To be noted: human. The procedure, abridged: as §3
A short description of data set [20]: Ratio of AUC (0 to 24 hrs) in PBMC cellular compartment to plasma in HIV infected virological failure patient. To be noted: human, read-out: AUC_ratio. The essentials: as §4
Data set [21] in a line: Elimination half life in PBMC cellular compartment of HIV infected patient after 24 hrs. As to conditions: human. The procedure, abridged:
as §3

Data set [22] in a line: Cmax in PBMC cellular compartment of HIV infected virological failure patient after 24 hrs. To be noted: human. The essentials: as §3
Where [23] appears, read: in the assay text read “HIV infected patient” for “HIV infected virological failure patient”.

As a reminder, the AUC(0-t) is exposure summed from dosing to a finite time, without extrapolation to infinity. High values mean high exposure, low ones low exposure. In general, Cmax refers to the highest concentration seen after dosing. What is called half-life is how long it takes for the measured level to halve. Low readings indicate rapid decline, high ones slow decline. Take `CC(C)(C)NC(=O)[C@@H]1C[C@@H]2CCCC[C@@H]2CN1C[C@@H](O)[C@H](Cc1ccccc1)NC(=O)[C@H](CC(N)=O)NC(=O)c1ccc2ccccc2n1` [SAQUINAVIR]: the Kp came out at 2.39 in data set [1], 2.75 in data set [11], 3.01 in [18] and 3.53 in [20]. In addition, the concentration at 24 h in [2] turned out to be 384 ng/mL; in data set [6] (setting [23]) it was 996 ng/mL; in data set [6] it was 1220 ng/mL; in data set [17] it was 431 ng/mL. Also, the AUC(0-t) at 24 h in data set [3] was determined as 99500 ng·h/mL; in data set [4] it was 132000 ng·h/mL; in data set [8], 35300 ng·h/mL; in data set [12], 34300 ng·h/mL. In addition, the Cmax in data set [5] was 3670 ng/mL; in data set [16], 3320 ng/mL; in data set [22], 15200 ng/mL; in [22] (setting [23]), 10100 ng/mL. In addition, the t1/2_ratio in the data set filed under Homo sapiens [7] and in the data set listed under Homo sapiens [13] was 1.5 in each case. Moreover, the values for the Cmax_ratio in the data set filed under Homo sapiens [9] and in the data set filed under Homo sapiens [15] were 4.46 (null) and 2.75 (null), respectively. In addition, the half-life in data set [10] was 8.25 h; in data set [14], 8.51 h; in data set [19], 10.9 h; in [21], 12.5 h.
